Assay results from ChEMBL document CHEMBL2040760, “Synthesis and biological evaluation of novel (-)-Cercosporamide derivatives as potent selective PPARγ modulators” (Eur J Med Chem, 2012).
In brackets after ≈: the same amount, converted by molar mass. Activity calls are given as the source filed them. The calls are words filed in the database; no cut-off is given here.

Columns and labels:
[1] = biological target: T1, Peroxisome proliferator-activated receptor gamma (Homo sapiens) (UniProt P37231); assay: Modulation of full-length human pSG5-fused PPARgamma expressed in MG-63 cells co-expressing pGV-P2-PPRE after 24 hrs by luciferase reporter gene based transactivation assay relative to 5-(4-{[6-(4-hydroxy-3,5-dimethylphenoxy)-1-methyl-1H-benzimidazol- 2-yl]methoxy}benzyl)-1,3-thiazolidine-2,4-dione; type: cell-based
T1 sequence (whole entry): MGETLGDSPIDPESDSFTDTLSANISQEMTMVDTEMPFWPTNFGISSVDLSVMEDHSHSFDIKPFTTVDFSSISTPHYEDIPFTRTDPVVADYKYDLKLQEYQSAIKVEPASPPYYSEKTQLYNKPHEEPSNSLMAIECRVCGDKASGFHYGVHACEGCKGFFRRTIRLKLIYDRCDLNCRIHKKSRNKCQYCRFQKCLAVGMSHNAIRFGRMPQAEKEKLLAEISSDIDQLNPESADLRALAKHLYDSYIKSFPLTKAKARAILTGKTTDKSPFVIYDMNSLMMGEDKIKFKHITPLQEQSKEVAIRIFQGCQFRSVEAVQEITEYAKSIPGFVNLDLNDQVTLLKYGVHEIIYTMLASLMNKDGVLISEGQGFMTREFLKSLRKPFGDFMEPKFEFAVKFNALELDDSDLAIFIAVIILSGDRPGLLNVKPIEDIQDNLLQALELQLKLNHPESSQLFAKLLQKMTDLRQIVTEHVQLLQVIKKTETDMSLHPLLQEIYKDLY
Method in brief: (§1)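 MG-63 cells transiently co-transfected (Lipofectamine, 4 h, serum- and antibiotic-free) with pSG5-hPPARγ and pGV-P2-PPRE luciferase reporter, replated at 40,000 cells/well. After 24 h and medium change, exposed to graded compound concentrations for 20 h. Luciferase luminescence read as the output.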

[2] = biological target: T2, Peroxisome proliferator-activated receptor gamma (Homo sapiens, UniProt P37231); assay: Modulation of full-length human pSG5-fused PPARgamma expressed in MG-63 cells co-expressing pGV-P2-PPRE after 24 hrs by luciferase reporter gene based transactivation assay; type: cell-based; method in brief: as §1
T2 sequence (P37231 whole entry): T1 sequence (whole entry)

[3] = biological target: T2, Peroxisome proliferator-activated receptor gamma; assay: Modulation of human GAL4-fused PPARgamma LBD expressed in COS7 cells co-expressing pG5luc by luciferase reporter gene based transactivation assay; type: cell-based, COS-7
Method in brief: (§2)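 COS7 cells in DMEM with 10% FBS were transfected with pM-hPPARγ, pM-PPARα or pM-PPARδ (GAL4-LBD) plus pG5luc using Lipofectamine 2000, then reseeded and held about 24 h. Serial dilutions were added, with 0.1% DMSO as control, for about 24 h more. Read-out was luciferase luminescence. Mean ± S.E.M., n = 3.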

[4] = Solubility of the compound in JP2 at pH 6.8; type: physicochemical; details: JP2, pH 6.8
Method in brief: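 Solubility was measured in JP2 medium at pH 6.8.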

[5] = test system: Rattus norvegicus; assay: Toxicity in Zucker diabetic fatty rat assessed as increase in body weight at >1 mg/kg, po qd for 12 days; type: organism-based; details: in vivo, 288 h
Method in brief: (§3)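 Female ZDF rats, 5 weeks old on arrival, acclimatised over 1 week on MR-DBT chow with 10% lard. Randomised on Day -1 by BW, PG, insulin and blood indices. Once-daily oral gavage in 0.5% methylcellulose at 0.01–100 mg/kg for 12 days, n = 5. BW recorded daily. Tail-vein plasma taken Day 12 for glucose, TG, FFA and insulin kits. Dunnett vs vehicle.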

[6] = Terminal half life in Fischer rat at 10 mg/kg, iv; type: ADME, organism-based; parameters: dose 10 mg/kg, route intravenous; details: in vivo, read-out: beta t1/2 (converted)
Method in brief: (§4)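 Male Fischer rats, fasted overnight, received the potassium salt at 10 mg/kg (5 mg/mL, 2 mL/kg). Vehicle was 20% HCO-60 in saline orally or 5% HCO-60 intravenously. Jugular-vein blood was taken and plasma drug measured by LC-MS/MS. Non-compartmental PK analysis; oral n = 4.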

[7] = Total clearance in Fischer rat at 10 mg/kg, iv; type: ADME, organism-based; parameters: dose 10 mg/kg, route intravenous; details: in vivo; method in brief: as §4
[8] = Oral bioavailability in Fischer rat at 10 mg/kg; type: ADME, organism-based; details: in vivo; method in brief: as §4
[9] = test system: Rattus norvegicus; assay: Antidiabetic activity in Zucker diabetic fatty rat assessed as reduction of non-fasting plasma glucose level at >1 mg/kg, po qd for 12 days; type: functional; method in brief: as §3
[10] = test system: Rattus norvegicus; assay: Toxicity in Wistar-Imamichi rat assessed as increase in body weight at 30 to 100 mg/kg, po qd for 14 days; type: organism-based; parameters: dose 30-100 mg/kg, route oral; details: in vivo, 336 h
Method in brief: (§5)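 Female Wistar–Imamichi rats, 7 weeks old on arrival, randomised by BW. Once-daily oral gavage in 0.5% methylcellulose for 14 days, n = 5, BW recorded daily. On Day 14, 0.05% Evans blue was given i.v. (0.1 mL/100 g) and aortic blood drawn at 10 min. Heart weighed. Plasma TCA-deproteinised, sonicated, A620 read, and plasma volume computed from an EB calibration curve.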

[11] = test system: Rattus norvegicus; assay: Toxicity in Wistar-Imamichi rat assessed as increase plasma volume at 100 mg/kg, po qd for 14 days; type: organism-based; parameters: dose 100 mg/kg, route oral; details: in vivo, 336 h; method in brief: as §5
[12] = test system: Rattus norvegicus; assay: Toxicity in Wistar-Imamichi rat assessed as increase heart weight at 100 mg/kg, po qd for 14 days; type: organism-based; parameters: dose 100 mg/kg, route oral; details: in vivo, 336 h; method in brief: as §5
[13] = test system: Rattus norvegicus; assay: Antidiabetic activity in po dosed Zucker diabetic fatty rat assessed as improvement in plasma lipids profiles administered qd for 12 days; type: functional, organism-based; method in brief: as §3
[14] = test system: Rattus norvegicus; assay: Antidiabetic activity in Zucker diabetic fatty rat assessed as reduction of free fatty acids level at >1 mg/kg, po qd for 12 days; type: functional, organism-based; method in brief: as §3
[15] = test system: Rattus norvegicus; assay: Antidiabetic activity in Zucker diabetic fatty rat assessed as reduction of triglyceride level at 1 to 100 mg/kg, po qd for 12 days; type: functional, organism-based
Method in brief: (§6)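 Female ZDF rats (5 weeks old on arrival, acclimatized >1 week on MR-DBT diet with 10% lard) randomized on Day -1 by BW, plasma glucose, insulin, Hct, Hb, RBC, MCV; n = 5/group. Oral gavage once daily in 0.5% methylcellulose, 0.01–100 mg/kg, Days 0–11. BW recorded daily; tail-vein plasma on Day 12 for glucose, TG, insulin, FFA; Dunnett's test vs vehicle.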

[16] = test system: Rattus norvegicus; assay: Toxicity in Zucker diabetic fatty rat assessed as increase in body weight at 0.1 mg/kg, po qd for 12 days; type: organism-based; parameters: dose 0.1 mg/kg, route oral; details: in vivo, 288 h; method in brief: as §6
[17] = test system: Rattus norvegicus; assay: Toxicity in Wistar-Imamichi rat assessed as increase in body weight at 300 mg/kg, po qd for 14 days; type: organism-based; parameters: dose 300 mg/kg, route oral; details: in vivo, 336 h
Method in brief: (§7)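 Female Wistar–Imamichi rats (7 weeks old, acclimatized >1 week on FR2 chow), randomized by BW; n = 5/group. Oral gavage once daily in 0.5% methylcellulose, 100 mg/kg or 30–300 mg/kg, Days 0–13. BW recorded daily. On Day 14, heart weighed after Evans blue dosing and aortic blood draw under ether. Dunnett's or unpaired two-tailed t-test vs vehicle.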

[18] = test system: Rattus norvegicus; assay: Toxicity in po dosed Wistar-Imamichi rat assessed as increase heart weight administered qd for 14 days; type: organism-based; details: in vivo, 336 h; method in brief: as §7
[19] = biological target: T1, Peroxisome proliferator-activated receptor gamma (Homo sapiens); assay: Modulation of human GAL4-fused PPARgamma LBD expressed in COS7 cells co-expressing pG5luc by luciferase reporter gene based transactivation assay relative to control; type: cell-based; details: COS-7; method in brief: as §2
[20] = biological target: T3, Peroxisome proliferator-activated receptor alpha (Homo sapiens) (UniProt Q07869); assay: Modulation of human GAL4-fused PPARalpha LBD expressed in COS7 cells co-expressing pG5luc at 10 uM by luciferase reporter gene based transactivation assay; type: cell-based; details: COS-7; method in brief: as §2
T3 sequence (whole entry): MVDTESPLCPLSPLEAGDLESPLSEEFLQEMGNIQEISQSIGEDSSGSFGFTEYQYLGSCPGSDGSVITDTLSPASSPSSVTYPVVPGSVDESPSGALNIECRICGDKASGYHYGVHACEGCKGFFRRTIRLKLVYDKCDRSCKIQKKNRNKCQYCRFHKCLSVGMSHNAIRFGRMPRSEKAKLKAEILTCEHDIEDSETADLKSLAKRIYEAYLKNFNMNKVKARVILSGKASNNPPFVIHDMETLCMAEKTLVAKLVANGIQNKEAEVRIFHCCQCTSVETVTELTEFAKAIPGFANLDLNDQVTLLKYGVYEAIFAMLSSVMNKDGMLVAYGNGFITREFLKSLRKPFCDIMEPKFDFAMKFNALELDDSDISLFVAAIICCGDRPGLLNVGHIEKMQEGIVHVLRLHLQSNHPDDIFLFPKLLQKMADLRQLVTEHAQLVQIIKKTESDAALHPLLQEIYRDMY

[21] = biological target: T4, Peroxisome proliferator-activated receptor delta (Homo sapiens) (UniProt Q03181); assay: Modulation of human GAL4-fused PPARdelta LBD expressed in COS7 cells co-expressing pG5luc at 10 uM by luciferase reporter gene based transactivation assay; type: cell-based; details: COS-7; method in brief: as §2
T4 sequence (whole entry): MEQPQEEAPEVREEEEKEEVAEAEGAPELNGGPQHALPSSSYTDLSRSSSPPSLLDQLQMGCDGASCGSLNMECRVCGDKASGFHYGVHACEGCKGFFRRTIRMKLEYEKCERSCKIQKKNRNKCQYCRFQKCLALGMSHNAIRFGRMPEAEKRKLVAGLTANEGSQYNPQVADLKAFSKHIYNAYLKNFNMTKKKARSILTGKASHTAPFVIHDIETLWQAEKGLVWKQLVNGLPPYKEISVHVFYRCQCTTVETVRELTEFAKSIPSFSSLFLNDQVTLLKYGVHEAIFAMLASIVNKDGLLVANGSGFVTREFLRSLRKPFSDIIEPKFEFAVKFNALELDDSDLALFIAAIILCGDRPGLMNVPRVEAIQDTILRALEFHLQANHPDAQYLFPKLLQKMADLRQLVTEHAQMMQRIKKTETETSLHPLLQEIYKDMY

[22] = test system: Rattus norvegicus; assay: Antidiabetic activity in Zucker diabetic fatty rat assessed as reduction of triglyceride level at 100 mg/kg, po qd for 12 days; type: functional, organism-based; parameters: dose 100 mg/kg; method in brief: as §3

Structure (SMILES)	Emax [1] [%]	EC50 [2] [nM]	also measured
CCc1cc(F)c2ccccc2c1CNC(=O)c1c(OC)cc(O)c2c1OC1=CC(O)=C(C(C)=O)C(=O)[C@]12C [listing 1 of 2 here]	–	0.94	EC50 [3]: 12 nM; solubility [4]: 23 µg/mL (≈ 43.3 µM)
COc1cc(O)c2c(c1C(=O)NCc1cccc3ccccc13)OC1=CC(O)=C(C(C)=O)C(=O)[C@]12C	47	180	–
CCc1cc(F)c2ccccc2c1CNC(=O)c1c(OC)cc(O)c2c1OC1=CC([O-])=C(C(C)=O)C(=O)[C@]12C.[K+]	–	–	Activity [5]: Toxic; solubility [4]: 910 µg/mL; half-life [6]: 4 h; clearance [7]: 6.98 mL/min/kg; bioavailability [8]: 58%; Activity [9]: <200 mg/dL; Activity [10]: Toxic; Activity [11]: Non-toxic; Activity [12]: Non-toxic
COc1cc(O)c2c(c1C(=O)NCc1c(C)cc(Cl)c3ccccc13)OC1=CC(O)=C(C(C)=O)C(=O)[C@]12C	57	22	–
COc1cc(O)c2c(c1C(=O)NCc1c(C)cc(F)c3ccccc13)OC1=CC(O)=C(C(C)=O)C(=O)[C@]12C	50	4.8	–
CCCCc1ccc2ccccc2c1CNC(=O)c1c(OC)cc(O)c2c1OC1=CC(O)=C(C(C)=O)C(=O)[C@]12C	22	59	–
CN(CCOc1ccc(CC2SC(=O)NC2=O)cc1)c1ccccn1 (configuration not stated) [ROSIGLITAZONE]	–	–	Activity [9]: <200 mg/dL; Activity [13]: Dose-dependent effect; Activity [14]: Active; Activity [15]: Active; Activity [16]: Toxic; Activity [17]: Non-toxic; Activity [18]: Dose-dependent effect
CCCc1ccc2ccccc2c1CNC(=O)c1c(OC)cc(O)c2c1OC1=CC(O)=C(C(C)=O)C(=O)[C@]12C	37	43	–
COc1cc(O)c2c(c1C(=O)NCc1c(C)ccc3c(Cl)cccc13)OC1=CC(O)=C(C(C)=O)C(=O)[C@]12C	59	170	–
CCc1ccc2ccccc2c1CNC(=O)c1c(OC)cc(O)c2c1OC1=CC(O)=C(C(C)=O)C(=O)[C@]12C	39	3.7	–
CCc1cc(F)c2ccccc2c1CNC(=O)c1c(OC)cc(O)c2c1OC1=CC(O)=C(C(C)=O)C(=O)[C@]12C [listing 2 of 2 here]	38	–	Emax [19]: 64%; Activity [20]: inactive; Activity [21]: inactive; Activity [13]: Dose-dependent effect; Activity [22]: Active; Activity [14]: Active

Second part, led by results:

Emax [1] [%]	EC50 [2] [nM]	Structure (SMILES)	also measured
44	4.9	COc1cc(O)c2c(c1C(=O)NCc1c(C)ccc3ccc(Cl)cc13)OC1=CC(O)=C(C(C)=O)C(=O)[C@]12C	–
47	28	COc1cc(O)c2c(c1C(=O)NCc1c(C)ccc3ccccc13)OC1=CC(O)=C(C(C)=O)C(=O)[C@]12C	–
39	16	COc1cc(O)c2c(c1C(=O)NCc1c(C)ccc3c(F)cccc13)OC1=CC(O)=C(C(C)=O)C(=O)[C@]12C	–
40	65	COc1cc(O)c2c(c1C(=O)NCc1c(C)ccc3ccc(F)cc13)OC1=CC(O)=C(C(C)=O)C(=O)[C@]12C	–
28	27	COc1cc(O)c2c(c1C(=O)NCc1c(C)ccc3cc(F)ccc13)OC1=CC(O)=C(C(C)=O)C(=O)[C@]12C	–
26	56	COc1cc(O)c2c(c1C(=O)NCc1c(C)ccc3cc(Cl)ccc13)OC1=CC(O)=C(C(C)=O)C(=O)[C@]12C	–
